# Key:
# [1] = target: Tyrosine-protein kinase JAK2 (Homo sapiens, UniProt O60674); test: Inhibition of recombinant JAK2 using poly(Glu,Ala,Tyr) as substrate after 2 hrs by luminometric assay
# [2] = Half life in human liver microsomes; format: ADME, Microsome
# [3] = Plasma protein binding in mouse at 1000 ng/mL by equilibrium dialysis; format: ADME, cell-free; conditions: read-out: PPB (converted)
# Method in brief: (§1)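 Equilibrium dialysis of plasma (mouse, rat, dog, monkey, human) spiked to 1000 ng/mL final against PBS, 4 h at 37 °C; buffer side extracted with MTBE in triplicate and analyzed by LC-MS/MS.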
# Mus musculus [4] = test: Antiarthritic activity in B10/R3 mouse immunized with bovine type2 collagen in Freund's complete adjuvant assessed as inhibition of increase in clinical arthritic scores at 210 mg/kg, po administered bid for 10 days measured for 10 days; format: functional; conditions: B10/R3, 240 h
# [5] = Terminal half life in Wistar rat at 50 mg/kg, po; format: ADME, organism-based; parameters: dose 50 mg/kg, route oral; conditions: in vivo, read-out: beta t1/2 (converted)
# Method in brief: (§2)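 Single oral dose by gavage as suspension in 0.5% methylcellulose/0.1% Tween 80 (mouse, rat, monkey) or in gelatin capsules (dog). Serial blood samples taken from 0 to 24 h into K3EDTA tubes; plasma stored at −70 °C until analysis. Parameters derived by noncompartmental methods. Rat, dog and monkey n = 3; mouse values estimated from mean concentration-time data, n = 3 mice per time point.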
# [6] = AUC (0 to infinity) in rhesus monkey at 20 mg/kg, po; format: ADME, organism-based, Macaca mulatta; parameters: time infinity, dose 20 mg/kg, route oral; conditions: plasma
# Method in brief: (§3)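 Single oral gavage at 50 (mouse, rat), 5 (dog) or 20 (monkey) mg/kg; rodents and monkeys received suspensions in 0.5% methylcellulose/0.1% Tween 80, dogs gelatin capsules. Serial blood taken 0–24 h into K3EDTA, plasma stored at −70 °C. Parameters estimated by noncompartmental analysis, n = 3 per species (mouse values from mean concentration–time data, 3 mice per time point).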
# [7] = Thermodynamic solubility of the compound at pH 7; format: physicochemical; conditions: buffer, read-out: Therm_solubility
# Method in brief: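 The citrate salt (~5 mg) was made up at 5 mg/mL in pH-buffered solution, in triplicate. It was shaken 24 h at 600 rpm at room temperature, filtered (0.4 μm) and the final pH recorded. The filtrate was diluted in acetonitrile/water (1:1), centrifuged and quantified by HPLC-UV. Two determinations were made on two different batches.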
# [8] = Half life in human liver microsomes at 5 uM; format: ADME, Microsome
# Method in brief: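 Compound at 5 μM with human, mouse or dog microsomes at 0.87 mg/mL, or rat and monkey microsomes at 1 mg/mL, in 50 mM potassium phosphate pH 7.4 with NADPH regenerating system at 37 °C.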
# [9] = Plasma protein binding in monkey at 1000 ng/mL by equilibrium dialysis; format: ADME, cell-free, Macaca mulatta; conditions: rhesus monkey, read-out: PPB (converted); method in brief: as §1
# [10] = target: T1, Tyrosine-protein kinase JAK3 (Homo sapiens, UniProt P52333); test: Inhibition of recombinant JAK3 using poly(Glu,Ala,Tyr) as substrate after 2 hrs by luminometric assay
# T1 sequence (P52333 whole entry): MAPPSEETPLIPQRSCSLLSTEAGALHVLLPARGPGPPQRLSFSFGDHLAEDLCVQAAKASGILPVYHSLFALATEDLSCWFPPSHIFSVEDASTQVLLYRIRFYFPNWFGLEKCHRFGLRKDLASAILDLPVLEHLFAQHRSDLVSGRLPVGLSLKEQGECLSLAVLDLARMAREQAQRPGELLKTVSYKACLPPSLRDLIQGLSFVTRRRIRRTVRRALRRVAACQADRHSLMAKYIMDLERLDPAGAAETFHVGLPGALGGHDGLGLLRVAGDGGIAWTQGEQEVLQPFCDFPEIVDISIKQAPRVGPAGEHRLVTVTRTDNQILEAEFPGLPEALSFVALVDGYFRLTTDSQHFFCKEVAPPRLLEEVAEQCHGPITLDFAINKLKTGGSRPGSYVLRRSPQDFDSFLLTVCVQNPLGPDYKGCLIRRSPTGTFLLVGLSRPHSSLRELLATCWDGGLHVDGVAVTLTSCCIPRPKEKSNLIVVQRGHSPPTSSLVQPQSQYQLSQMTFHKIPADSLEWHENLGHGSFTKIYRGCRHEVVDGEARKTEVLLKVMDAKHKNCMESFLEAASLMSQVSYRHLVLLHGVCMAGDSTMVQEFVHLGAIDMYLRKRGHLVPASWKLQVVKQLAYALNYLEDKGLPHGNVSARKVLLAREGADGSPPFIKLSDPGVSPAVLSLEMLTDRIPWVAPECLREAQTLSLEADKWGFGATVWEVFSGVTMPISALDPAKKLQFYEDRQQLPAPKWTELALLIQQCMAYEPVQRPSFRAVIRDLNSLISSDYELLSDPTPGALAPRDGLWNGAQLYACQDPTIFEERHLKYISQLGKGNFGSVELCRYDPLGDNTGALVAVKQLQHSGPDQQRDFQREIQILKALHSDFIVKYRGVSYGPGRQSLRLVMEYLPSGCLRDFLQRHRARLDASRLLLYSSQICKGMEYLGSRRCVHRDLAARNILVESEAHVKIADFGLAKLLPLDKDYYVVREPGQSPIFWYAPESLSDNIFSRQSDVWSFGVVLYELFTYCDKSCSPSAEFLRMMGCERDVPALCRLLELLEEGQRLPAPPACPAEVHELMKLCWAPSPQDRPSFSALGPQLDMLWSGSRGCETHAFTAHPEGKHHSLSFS
# Mus musculus [11] = test: Antiarthritic activity in B10/R3 mouse immunized with bovine type2 collagen in Freund's complete adjuvant assessed as inhibition of increase in clinical arthritic scores at 105 mg/kg, po administered bid for 10 days measured for 10 days; format: functional; conditions: B10/R3, 240 h
# [12] = Plasma protein binding in dog at 1000 ng/mL by equilibrium dialysis; format: ADME, cell-free, Canis lupus familiaris; conditions: read-out: PPB (converted); method in brief: as §1
# BaF3 = test: Antiproliferative activity against mouse BAF3 cells expressing JAK2 V617F mutant after 48 hrs by luciferase reporter gene assay; format: functional; conditions: BaF3, 48 h
# Cytochrome P450 2D6 = Cytochrome P450 2D6 (Homo sapiens, UniProt P10635); test: Inhibition of CYP2D6 in human liver microsomes using dextromethorphan as substrate by fluorescence detection assay; format: ADME, Microsome
# Chain of Cytochrome P450 2D6 (P10635 whole entry): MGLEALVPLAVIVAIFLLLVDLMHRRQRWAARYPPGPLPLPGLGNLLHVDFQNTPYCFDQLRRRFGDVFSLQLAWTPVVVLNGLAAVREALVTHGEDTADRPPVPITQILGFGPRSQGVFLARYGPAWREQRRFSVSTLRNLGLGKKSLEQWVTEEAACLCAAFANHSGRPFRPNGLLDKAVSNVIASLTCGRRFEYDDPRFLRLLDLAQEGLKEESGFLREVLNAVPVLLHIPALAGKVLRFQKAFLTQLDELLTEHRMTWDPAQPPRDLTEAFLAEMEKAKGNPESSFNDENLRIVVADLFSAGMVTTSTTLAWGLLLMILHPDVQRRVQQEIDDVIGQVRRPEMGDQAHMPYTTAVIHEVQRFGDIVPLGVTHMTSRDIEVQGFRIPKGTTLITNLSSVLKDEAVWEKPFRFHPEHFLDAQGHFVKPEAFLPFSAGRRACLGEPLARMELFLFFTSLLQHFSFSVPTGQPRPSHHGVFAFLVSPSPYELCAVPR
# Method in brief: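 Seven-point concentration series (0.001, 0.01, 0.1, 1.0, 5, 10 and 25 μM) incubated with human liver microsomes. IC50 is the concentration giving 50% inhibition, calculated from the decrease in metabolite formation relative to vehicle control.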
# [13] = Cmax in rhesus monkey at 20 mg/kg, po; format: ADME, organism-based, Macaca mulatta; parameters: dose 20 mg/kg, route oral; conditions: in vivo; method in brief: as §3
# [14] = Terminal half life in beagle dog at 5 mg/kg, po; format: ADME, organism-based, Canis lupus familiaris; parameters: dose 5 mg/kg, route oral; conditions: in vivo, read-out: beta t1/2 (converted); method in brief: as §2
# [15] = Terminal half life in BALB/c nude mouse at 50 mg/kg, po; format: ADME, organism-based; parameters: dose 50 mg/kg, route oral; conditions: in vivo, read-out: beta t1/2 (converted); method in brief: as §2
# [16] = Efflux ratio of apparent permeability across human Caco2 cells at 10 uM after 120 mins by LC-MS/MS analysis; format: ADME, cell-based; conditions: Caco-2
# Method in brief: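 Caco-2 monolayers (passage 40–60) seeded at 1 × 10⁵ cells/cm², used on day 20; HBSS pH 7.4 with 25 mM HEPES and 4.45 mM glucose, 37 °C, 5% CO₂; 10 μM final (1% DMSO) dosed apical or basolateral, 120 min; both compartments quantified by LC-MS/MS; duplicate; reference compounds as controls; monolayer integrity by lucifer yellow permeation.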
# Chain of Tyrosine-protein kinase JAK2 (O60674 whole entry): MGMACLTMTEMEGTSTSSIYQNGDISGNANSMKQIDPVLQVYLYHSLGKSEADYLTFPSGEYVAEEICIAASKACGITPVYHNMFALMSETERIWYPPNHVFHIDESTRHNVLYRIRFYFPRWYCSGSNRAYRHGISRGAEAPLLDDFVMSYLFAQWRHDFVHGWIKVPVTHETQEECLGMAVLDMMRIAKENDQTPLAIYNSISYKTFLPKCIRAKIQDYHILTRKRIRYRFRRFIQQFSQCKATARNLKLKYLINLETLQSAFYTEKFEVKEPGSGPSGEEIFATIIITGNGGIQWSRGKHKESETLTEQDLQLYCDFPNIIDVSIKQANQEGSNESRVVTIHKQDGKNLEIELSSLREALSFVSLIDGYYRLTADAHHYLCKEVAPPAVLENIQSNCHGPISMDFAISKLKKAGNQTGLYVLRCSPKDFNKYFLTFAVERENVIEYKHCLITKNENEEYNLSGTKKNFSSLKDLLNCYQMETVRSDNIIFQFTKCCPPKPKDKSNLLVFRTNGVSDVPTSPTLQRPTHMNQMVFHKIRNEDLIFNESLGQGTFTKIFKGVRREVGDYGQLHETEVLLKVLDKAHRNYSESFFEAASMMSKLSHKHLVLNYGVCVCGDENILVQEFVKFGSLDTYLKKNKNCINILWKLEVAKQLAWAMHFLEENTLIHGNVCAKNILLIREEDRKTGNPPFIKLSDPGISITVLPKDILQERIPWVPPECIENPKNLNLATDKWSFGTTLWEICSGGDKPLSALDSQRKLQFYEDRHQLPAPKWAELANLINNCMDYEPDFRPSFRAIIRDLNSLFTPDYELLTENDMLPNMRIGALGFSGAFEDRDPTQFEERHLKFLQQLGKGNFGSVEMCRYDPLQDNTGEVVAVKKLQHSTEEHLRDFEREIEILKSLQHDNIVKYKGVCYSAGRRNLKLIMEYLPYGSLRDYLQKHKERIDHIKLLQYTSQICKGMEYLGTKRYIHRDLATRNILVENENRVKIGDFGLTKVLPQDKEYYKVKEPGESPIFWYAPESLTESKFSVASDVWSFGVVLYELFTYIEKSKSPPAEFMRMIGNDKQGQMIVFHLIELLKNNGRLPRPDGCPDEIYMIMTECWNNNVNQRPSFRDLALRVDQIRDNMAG
compound,measurement,setting,value
C1=C2COC/C=C/COCc3cc(ccc3OCCN3CCCC3)Nc3nccc(n3)C(=C1)O2 (mixture of isomers) [CT-1578],IC50,[1],0.046 µM
same,half-life,[2],> 1 h
same,fraction unbound at 1000 ng/mL,[3],0.127
same,inhibition in vivo at 210 mg/kg,Mus musculus [4],59%
same,half-life,[5],3.6 h
same,AUC(0-inf),[6],7.59 µg·h/mL
same,solubility thermodynamic,[7],0.88 mg/mL
same,half-life at 5 µM,[8],> 1 h
same,fraction unbound at 1000 ng/mL,[9],0.013
same,IC50,[10],4.3 µM
same,inhibition in vivo at 105 mg/kg,Mus musculus [11],23%
same,fraction unbound at 1000 ng/mL,[12],0.127
same,GI50,BaF3,0.25 µM
same,IC50,Cytochrome P450 2D6,> 10 µM
same,Cmax,[13],1.98 µg/mL
same,half-life,[14],1.5 h
same,half-life,[15],0.8 h
same,"efflux ratio at 2 h, 10 µM",[16],1.1
